In the library only some 1.9% were active in any assay of this set; here they are far more common.
PLC-gamma1 inh: PLC-gamma1 (human) inhibition, primary screen | P19174 | purified PLC-gamma1, fluorogenic substrate, fluorescence | inhibition, % at 12.2 µM | 0.84% of 370,000 active; in the data active means inhibition above about 9.5%
ARFGAP1 inhibitor: rat ARFGAP1 inhibition; 0.26% of 360,000 active; inhibition, % at 16.5 µM; Q62848; Arfgap1-stimulated ARF1 GTP hydrolysis, GDP FP detection;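 active means inhibition above a per-plate limit, mean inhibition of low control wells plus 3 SD, cut at about 25% in these data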;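 further: 0% = DMSO wells with enzyme and 100% = wells lacking Arfgap1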
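material = rat Arfgap1 catalytic domain, aa 1-136 | also added = human ARF1(Δ1-17)-GTP substrate | compound dosing = one concentration, 16.5 µM, DMSO 1.26% | times = GTP hydrolysis reaction 2 h at 25 °C | measured by = FP, GDP Alexa 633 tracer displaced from anti-GDP antibody, 620/688 nm | evaluation = percent inhibition of Arfgap1-stimulated GTP hydrolysis | replication = single well per compound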
ASAP1 GAP inh: inhibitors of human ASAP1 ArfGAP activity | Q9ULH1 | ASAP1-stimulated ARF1 GTP hydrolysis, GDP FP detection | inhibition, % at 16.5 µM | 0.19% of 360,000 active | AID 624377; in the data active means inhibition above about 25%;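 further: 0% = vehicle with enzyme and substrate and 100% = no enzyme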
sPLA2-III inh: Blocks human group III sPLA2 activity; QFRET BODIPY PC-A2 liposome hydrolysis, fluorescence; AID 743126; Q9NZ20; inhibition, % at 12.2 µM; 0.56% of 370,000 active;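 active means inhibition above mean plus 3 SD of compounds lying within the high and low control bounds, cut at about 19% in these data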;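 further: 0% = median of test compound wells and 100% = no enzyme DMSO wells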
PLC-beta3 inh: blocks human PLC-beta3 enzyme activity | 0.18% of 370,000 active | Q01970 | Purified PLC-beta3, fluorogenic substrate, fluorescence | inhibition, % at 12.2 µM; in the data active means inhibition above about 11%;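 further: 0% = median of compound wells on plate and 100% = full blocker control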
sPLA2 confirm: human GIII-sPLA2 inhibition, confirmation; shares compounds with sPLA2-III inh; recombinant hGIII-sPLA2, BODIPY PC-A2 QFRET fluorescence; inhibition, % at 12.2 µM; 34% of 2,000 active; AID 743280;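 active means mean inhibition across triplicates above the hit cutoff set in the earlier primary screen, cut at about 19% in these data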;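 further: 0% = enzyme with DMSO and 100% = DMSO wells lacking enzyme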
BODIPY interf: optically interferes with 535nm fluorescence in sPLA2 counter-screen. BODIPY FL product fluorescence interference, QFRET. 8.5% of 2,000 active. shares compounds with sPLA2-III inh. AID 743282. inhibition, % at 12.2 µM;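 active means average inhibition above the solvent-only control mean plus 3 SD, cut at about 6% in these data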;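 further: 0% = DMSO with substrate plus product and 100% = DMSO with substrate alone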
535nm interf DR: interferes with 535nm fluorescence in dose response counter-screen; shares compounds with sPLA2-III inh; BODIPY FL product fluorescence interference, cell-free; IC50, µM; 240 tested, under 10 active; AID 743455;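 active means IC50 at or below 10 µM; inactive means IC50 above 10 µM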
* marks the source's active call; other numbers are inactive results; i = inactive; . = not tested or not shown.

SMILES	PLC-gamma1 inh	ARFGAP1 inhibitor	ASAP1 GAP inh	sPLA2-III inh	PLC-beta3 inh	sPLA2 confirm	BODIPY interf	others
COc1ccccc1C(=O)NNC(=S)NC(=O)c1cc(OC)c(OC)c(OC)c1	1	-10	-16	7	1	.	.
CN1c2ccccc2Sc2cc(N)ccc21	-12	-2	-4	21*	-20	36*	11*
Fc1ccc(-n2c(-c3cc(C4CC4)[nH]n3)n[nH]c2=S)cc1Cl	-2	-7	-10	28*	-9	23*	1
O=c1[nH]c2cc([N+](=O)[O-])c(NCCO)c([N+](=O)[O-])c2[nH]1	1	-1	5	5	1	.	.
CCOC(=O)c1c(C)[nH]c(C(=O)COC(=O)COc2ccccc2C=O)c1C	4	-4	6	20*	-4	3	-14
O=C(O)CSc1nnc(COc2ccc([N+](=O)[O-])cc2)n1-c1ccccc1	-2	-14	-2	0	-3	.	.
COc1cccc(Sc2ccccc2CN(C)C)c1	-2	11	-1	20*	4	-3	-19
O=C1C2C3CC(C(Br)C3Br)C2C(=O)N1c1nccs1 (stereo not given)	9	-3	-10	1	4	.	.
COc1cccc(N2CC(=O)Nc3c(oc4nc(-c5ccccc5)cc(C)c34)C2=O)c1	2	-2	9	20*	-4	-3	-13
COC[C@@H](OC(C)=O)[C@H]1OCc2ccccc2[C@@H]1/C=C/c1ccccc1	-3	.	.	-1	-7	.	.
COc1cccc(Nc2nc(C(N)c3ccccc3)cs2)n1 (stereo not given)	-1	17	0	24*	-8	6	-9
Cc1nc2nc[nH]n2c(=O)c1NS(=O)(=O)c1ccc(F)cc1	-4	-6	2	7	3	.	.
C#CCNC(=O)C[C@H]1C(=O)N(Cc2ccc(OC)cc2)C2=CCCC[C@@]21C(=O)OCC	-1	.	.	-3	2	.	.
O=C1C(Nc2cccc(O)c2)=C(N2CCCCC2)C(=O)c2ccccc21	-28	13	16	-14	-40	.	.
CCOC(=O)NN1C(=O)c2ccccc2NC1c1ccccc1 (stereo not given)	i	13	-11	30*	i	1	-7
O=C(CNc1ccc(Cl)cc1)NNC(=S)NCc1ccccc1	-1	2	3	25*	-7	38*	4	535nm interf DR=>122
CC(C1CC1)N(Cc1ccccc1)C(=S)Nc1cccc(C(F)(F)F)c1 (stereo not given)	-1	3	-3	21*	-1	9	-6
O=C(/C=C/c1ccc2c(c1)OCO2)NCc1ccco1	-57	22	-7	20*	-57	-2	-6
Cc1ccc(NC(=S)NNC(=O)c2ccccc2OC(F)F)cc1	-3	12	-4	26*	-4	21*	5
Cc1ccsc1C=Nn1c(-c2n[nH]c3c2CCC3)n[nH]c1=S	0	.	.	10	1	.	.
O=C(NNc1nc2cc3c(cc2s1)OCO3)c1ccc(F)cc1	-17	2	10	23*	-19	38*	0	535nm interf DR=>122
COc1ccc(-n2c(COc3ccccc3)n[nH]c2=S)cc1	5	-12	11	21*	-10	23*	2
NC(=O)c1sc2nc3c(c(-c4ccco4)c2c1N)CCCC3	-57	15	6	20*	-90	-1	-11
COc1ccccc1/C=C/C=N/n1c(-c2cc(-c3ccccc3)n[nH]2)n[nH]c1=S	-20	17	4	21*	-27	-26	9.5*
COc1ccc(CCNC(=O)c2cnn3c(C(F)F)cc(C)nc23)cc1OC	0	0	-2	20*	-7	6	-11
SMILES	PLC-gamma1 inh	ARFGAP1 inhibitor	ASAP1 GAP inh	sPLA2-III inh	PLC-beta3 inh	sPLA2 confirm	BODIPY interf	others
Cn1c2ccc(F)cc2c2ncn(CC3CCCO3)c(=O)c21 (stereo not given)	-4	7	-3	21*	-16	-1	-5
O=C1CC2c3cc(Br)ccc3CCN2C(=O)CN1Cc1ccccc1 (stereo not given)	2	3	-5	9	0	.	.
O=C(OCC(=O)C12CC3CC(CC(C3)C1)C2)c1ccccc1O	4	9	-6	19*	-1	-6	-4
O=C(Nc1ccncc1)c1cccc(S(=O)(=O)N2CCOCC2)c1	1	-4	-3	0	-5	.	.
Cc1ccc2[nH]c(-c3ccccc3)cc(=O)c2c1	-16	-2	1	9	-21	.	.
Cc1ccccc1NC(=O)N1CCCC(c2nc(-c3ccc(F)cc3)no2)C1 (stereo not given)	-1	9	-15	-2	1	.	.
Oc1ccc(Br)cc1/C=N/NC(=S)NCCc1ccccc1	-430	1	3	26*	i	24*	5
CC(CCN1CCC(C(O)(c2ccccc2)c2ccccc2)CC1)Oc1cccc(C(F)(F)F)c1 (stereo not given)	4	.	.	-20	4	.	.
O=C(NN=Cc1c(O)ccc2ccccc12)c1ccc2c(c1)OCO2	-23	-14	0	37*	-39	8	-6
Cc1nnc(-c2cccc(Br)c2)c2cn(-c3ccccc3)nc12	-1	-1	12	5	2	.	.
COc1ccccc1Nc1nc(-c2c(C)[nH]c3ccccc23)cs1	-30	8	3	20*	-34	20*	9.8*
CCn1c(C)nc2cc(C(=O)NNC(=S)Nc3ccccc3OC)ccc21	0	2	-9	10	-10	.	.
O=C(N/N=C/c1c(O)ccc2ccccc12)c1ccc(CO)nc1	-65	9	7	25*	-96	12	-6
COC(=O)Cn1c2ccccc2c(=O)n1C(C)C	-53	7	-6	20*	-72	1	1
CCCCN(CC)CCCNC(=O)c1cc2c(=O)[nH]c3ccccc3c2s1	-148	11	1	-8	-183	.	.
COc1cc(C2Nc3cc(C)c(C)cc3NC3=C2C(=O)CC(C)(C)C3)ccc1OC(C)=O (stereo not given)	-22	13	9	24*	-32	8	-9
Cc1ccc(Nc2n[nH]c(=S)s2)cc1	4	7	2	24*	0	34*	0	535nm interf DR=>122
Cc1ccc(-c2csc(C(C)(O)c3cccc(F)c3)n2)cc1C (stereo not given)	-1	11	15	-12	-2	.	.
CCCCNc1nc2c(S(=O)(=O)c3ccccc3)nnn2c2ccccc12	3	0	5	20*	0	4	-6
CS(=O)(=O)N(Cc1ccc(C(=O)NC2CCCCC2O)cc1)c1ccccc1 (stereo not given)	2	-4	14	5	-1	.	.
COC(=O)c1ccc(C(=O)Nc2ccc3c(c2)C(=O)NC3=O)cc1	-13	23	14	23*	-26	0	6.8*

Screening results (PubChem BioAssay)
